SENP1 inh: blocks the human SENP1 SUMO protease catalytic domain; recombinant SENP1 catalytic domain, CyPet-SUMO1-YPet FRET cleavage; 360,000 compounds, 0.21% hits; inhibition, % at 10 µM;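 active means inhibition at least 30% at 10 µM, raw YFP signal under a set limit, fluorescence ratio 0.5 to 1.5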;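 further: 0% = enzyme with DMSO and 100% = no enzyme wells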
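system = hSENP1 catalytic domain, recombinant | reagent = SFCypet-SUMO1-SFYpet substrate at 25 nM | doses = one dose per compound, 10 µM, 0.5% DMSO | incubation = enzyme reaction for 50 min at room temperature, dark | measured by = FRET, CFP and YFP emission | controls = no-enzyme low, enzyme-DMSO high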
VLA-4 inh: inhibition in a human VLA-4 binding assay; P13612; VLA-4 expressing cells, ligand binding flow cytometry; AID 2557; inhibition, % (about 7 µM as worked out from the volumes in the protocol); 330,000 compounds, 0.2% hits; in the data active means inhibition above about 50%
Target sequence (P13612 whole entry, looked up): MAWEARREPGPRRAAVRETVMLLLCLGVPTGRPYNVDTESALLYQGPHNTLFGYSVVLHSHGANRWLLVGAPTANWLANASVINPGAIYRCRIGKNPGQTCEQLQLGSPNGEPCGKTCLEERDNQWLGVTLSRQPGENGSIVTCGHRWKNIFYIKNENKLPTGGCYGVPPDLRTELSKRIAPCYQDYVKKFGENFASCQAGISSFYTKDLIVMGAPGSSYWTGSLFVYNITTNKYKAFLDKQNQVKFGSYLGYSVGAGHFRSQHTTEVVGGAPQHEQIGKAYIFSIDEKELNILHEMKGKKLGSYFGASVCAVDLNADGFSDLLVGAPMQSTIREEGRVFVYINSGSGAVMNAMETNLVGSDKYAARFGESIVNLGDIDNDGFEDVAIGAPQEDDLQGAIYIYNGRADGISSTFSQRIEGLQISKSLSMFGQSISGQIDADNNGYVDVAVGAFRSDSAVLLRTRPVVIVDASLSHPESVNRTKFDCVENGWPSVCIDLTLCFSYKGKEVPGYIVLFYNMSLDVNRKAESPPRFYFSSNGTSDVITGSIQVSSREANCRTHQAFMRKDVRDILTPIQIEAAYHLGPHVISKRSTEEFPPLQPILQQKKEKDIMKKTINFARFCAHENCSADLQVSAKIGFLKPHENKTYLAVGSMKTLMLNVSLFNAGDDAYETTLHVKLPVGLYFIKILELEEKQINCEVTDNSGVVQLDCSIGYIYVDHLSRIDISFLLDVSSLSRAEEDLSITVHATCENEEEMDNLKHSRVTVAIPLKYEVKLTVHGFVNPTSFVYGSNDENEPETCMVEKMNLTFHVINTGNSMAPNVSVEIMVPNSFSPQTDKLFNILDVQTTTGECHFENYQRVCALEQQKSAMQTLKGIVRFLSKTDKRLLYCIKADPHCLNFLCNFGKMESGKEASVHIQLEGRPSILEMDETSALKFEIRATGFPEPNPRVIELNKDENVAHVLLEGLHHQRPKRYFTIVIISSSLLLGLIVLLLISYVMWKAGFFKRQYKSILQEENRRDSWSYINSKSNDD
Platelet DG rel: modulates dense granule release in human platelets; AID 1663; 300,000 compounds, 0.22% hits; human platelet-rich plasma, SFLLRN dense granule ATP release, luminescence; inhibition, %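 (compounds screened at 7.5 µM in platelet-rich plasma)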;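 active means mean replicate score, as percent of positive control, at or above 50; inconclusive means mean below 50 but at least one replicate at or above 50; inactive means mean and every replicate below 50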
Myeloid diff 2: promotes myeloid progenitor differentiation; ER-HoxA9 myeloid progenitors, lysozyme-GFP differentiation, flow cytometry; calls only at 10 µM; 360,000 compounds, 1% hits; AID 624256;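 active means normalized GFP-positive differentiation at or above the plate's own cutoff, the solvent-only control mean plus 3 SD; inconclusive means no clear call, values can overlap the other calls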;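 further: cells exposed to compound for four days before flow analysis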
The depositor's hits bear a star; i = inactive; u = inconclusive; x = no result given; + = active, no number; ! = repeats disagree. A selection: hits, their analogues and other compounds. The true share with any hit is near 1.5%.

SMILES	SENP1 inh	VLA-4 inh	Platelet DG rel	Myeloid diff 2
Cc1c(O)ccc(/C(Cc2ccc3ccccc3n2)=N\N)c1O	26	-6	8	+
Cc1nc2ccccc2c(=O)n1Cc1ccco1	-1	7	15	i
c1coc(CNc2c3c(nc4ccccc24)CCC3)c1	-44	-112	1	+
CCN1CCc2c(sc(NC(=S)NC(=O)c3ccc(Cl)cc3)c2C(N)=O)C1	-36	6	-6	+
Cc1ccc(N=C2C(=O)Nc3ccccc32)cc1	3	3	2	i
COc1ccc(OCc2cccc(C(=O)Nc3cc(C)on3)c2)cc1	-1	1	7	i
COc1cccc(C2CC(=O)Nc3cc(C)c(C)cc32)c1 (stereo not given)	3	x	x	i
CCOc1ccc(N(CC(=O)N2CCc3ccccc32)S(=O)(=O)c2c(C)noc2C)cc1	1	26	-5	+
CC(=O)c1ccc(OCc2cc(C(=O)NC(C)CCn3cccn3)no2)cc1 (stereo not given)	-1	4	-4	i
OCCN1CCN(CC(O)COc2ccc(C34CC5CC(CC(C5)C3)C4)cc2)CC1 (stereo not given)	-1	29	-4	+
Cc1onc(-c2ccccc2)c1C(=O)NC(=S)NNC(=O)c1ccccc1O	1	12	3	+
O=C(NCc1ccccn1)C1CCN(C(=O)c2cc3sccc3n2Cc2ccc(F)cc2)CC1	-8	5	-9	+
CCN(CC)CCN(C(=O)C1=COCCO1)c1nc2ccc(C)cc2s1	0	3	21	+
CN(C)c1ccc(-c2ccnc3c2CC(C)(C(=O)NCc2ccccc2)O3)cc1 (stereo not given)	0	x	x	+
Cc1ccc(C(=O)C[n+]2ccc3ccccc3c2)cc1	-1	1	-1	i
Cc1ccc2nc(SCC(=O)c3c[nH]c4ccccc34)[nH]c2c1	-1	-32	-6	+
Cc1nc(NCCc2ccccc2)sc1C(=O)N(C)C	0	-2	-18	i
CCCCN1CC(COCc2ccccc2)Oc2cc(Br)ccc2S1(=O)=O (stereo not given)	-5	x	x	i
Cc1c2ccccc2nc2ccccc12	-72	-12	-1	i
Cc1[nH]c2ccccc2c1/C=C/C(=O)c1ccccc1	-27	-470	-3	+
O=C(COc1cc(Cl)c(Cl)cc1Cl)NCCN1CCOCC1	-1	7	-1	+
CC(=O)c1cn(C2OC(CO)C3OC(C)(C)OC32)c(=O)n(C)c1=O (stereo not given)	1	1	2	i
Cc1ccc(NC(=O)CSc2nnc(-c3ccco3)n2N)cc1F	1	9	3	+
Cc1cccc(Oc2nc3ccccn3c(=O)c2/C=C(\C#N)C(=O)NC2CCS(=O)(=O)C2)c1C (stereo not given)	-24	9	57*	i
COC(=O)Cn1c(C)c(/C=C/c2cc[n+](C)cc2)c2ccccc21	-25	-126	-4	+
SMILES	SENP1 inh	VLA-4 inh	Platelet DG rel	Myeloid diff 2
O=C(CSc1ccc(Cl)cc1)OCC(=O)N1CCN(c2ccccc2)CC1	3	x	x	i
Cc1cc(C)c(S(=O)(=O)N2CCCC(C(=O)NCc3cccnc3)C2)c(C)c1 (stereo not given)	1	17	-4	i
Cc1cccc(N(C)C(=O)c2cc(S(=O)(=O)N3CCc4ccccc43)cn2C)c1	0	-6	7	+
CS(=O)(=O)N1CCc2cc(C(=O)N3CCN(c4ccccc4F)CC3)ccc21	0	13	1	+
NNC(=O)c1sc2cc(C(F)(F)F)cnc2c1-c1cccs1	0	-5	4	+
Cn1c(C(=O)NN)cc2cc(OCc3ccccc3)ccc21	-2	-1	-9	+
COc1cccc(-c2cc3nc(NCc4cccnc4)n(C)c(=O)c3s2)c1	-4	x	x	i
COc1cccc(-c2c(-c3cc(OC)cc(OC)c3)n(C)c3ccc(-c4cnc(OC)nc4)cc23)c1	-1	-11	x	i
Cc1ccc(-n2cc(CN3CCC(CO)(Cc4cccc(C(F)(F)F)c4)CC3)cn2)cc1	2	0	-2	+
COc1ccc(-c2ccc3c(c2)[C@@H]2C[C@H](N(C)C(=O)Nc4ccccc4)[C@H]([C@H](C)O)C(=O)N2CC3)cc1	-2	x	x	i
COc1cc(NC(=O)c2nccnc2N)cc(C(=O)Nc2cccc(C(F)(F)F)c2)c1	-15	6	1	i
Cc1ccc(NS(=O)(=O)c2cc([N+](=O)[O-])ccc2NNC(=S)Nc2cccc(Cl)c2)c(C)c1	54*	i	2	i
CCN(CC)CCCOC(=O)C1(c2ccccc2)CCCC1	-1	25	1	i
COc1cc(C2C3CN(C)CC=C3C(C#N)=C(N)C2(C#N)C#N)ccc1OC(C)C (stereo not given)	-22	-4	-1	i
CC(=O)c1cccc(NC(=O)CSc2nc(=O)n(CCN3CCOCC3)c3c2CCC3)c1	1	-6	-7	i
COc1ccccc1/C=N/Nc1nccnc1Cl	3	-1	68*	i
COc1ccc(NC(=O)C2CCN(C(=O)c3cccs3)CC2)c(OC)c1	1	6	3	i
COc1ccc(/C=C2\SC(=O)NC2=S)cc1OC	32*	8	-4	u
CCOC(=O)C1=C(C)OC(N)=C(C#N)C1c1ccc(C)s1 (stereo not given)	-41	7	3	i
CN(C(=O)c1cc(S(=O)(=O)N2CCc3ccccc32)cn1C)C1CCCCC1	3	7	58*	i
CC(C)CNC(=O)NC1(C(F)(F)F)Oc2ccccc2O1	1	-7	8	i
CCOc1ccc(CCNC(=O)CN2C(=O)NC(CCSC)C2=O)cc1OCC (stereo not given)	2	6	13	+
CC[n+]1c(/C=C2\C=C(C)CC(C)(C)C2)sc2ccccc21	-24	-42	-2	i
Clc1ccc(-c2cnc3cccnn23)cc1	-39	x	x	i
N#CC1CC(c2ccc([N+](=O)[O-])cc2)=NN1c1ccc([N+](=O)[O-])cc1 (stereo not given)	-33	-75	-4	+
SMILES	SENP1 inh	VLA-4 inh	Platelet DG rel	Myeloid diff 2
CCN1CCc2c(sc(NC(=O)c3ccc(S(=O)(=O)N(C)c4ccccc4)cc3)c2C(=O)NC)C1	-31	-142	3	+
CC(C)[N+]1=C2C=CC=CC=C2SC12C([N+](=O)[O-])=CC(=[N+]([O-])[O-])C=C2[N+](=O)[O-] (stereo not given)	0	12	-1	+
COc1cc(C(C(=O)NCc2ccccc2)N(Cc2ccco2)C(=O)c2cnccn2)cc(OC)c1OC (stereo not given)	1	-10	-1	i
O=C(/C=C/c1ccco1)Nc1nnc(-c2ccco2)s1	-3	1	5	+
O=C1C(C=Nc2ccc(F)cc2)=C(O)c2ccccc21	3	17	33	i
Nc1ccc(O)c(C(=O)O)c1	x	51*	5	x
CCS(=O)(=O)N1N=C(c2cccc(NS(C)(=O)=O)c2)CC1c1ccc(C)cc1 (stereo not given)	-58	0	14	+
CC(C)[C@H](NC(=O)N1c2ccccc2NC(=O)[C@@H]1C(C)C)C(=O)N1CCC(C(=O)O)CC1	3	10	-1	i

Screens deposited in PubChem BioAssay by several laboratories.
